Experimental data reported in ChEMBL document CHEMBL1157543, “Synthesis and biological evaluation of polysulfated oligosaccharide glycosides as inhibitors of angiogenesis and tumor growth” (J Med Chem, 2010).
Calls of active or inactive are those of the source. No cut-off for these calls is given here.

Assays:
[1] = molecular target: T1, Heparanase (Homo sapiens, UniProt Q9Y251); test: Inhibition of human recombinant heparanase
T1 sequence (Q9Y251 whole entry): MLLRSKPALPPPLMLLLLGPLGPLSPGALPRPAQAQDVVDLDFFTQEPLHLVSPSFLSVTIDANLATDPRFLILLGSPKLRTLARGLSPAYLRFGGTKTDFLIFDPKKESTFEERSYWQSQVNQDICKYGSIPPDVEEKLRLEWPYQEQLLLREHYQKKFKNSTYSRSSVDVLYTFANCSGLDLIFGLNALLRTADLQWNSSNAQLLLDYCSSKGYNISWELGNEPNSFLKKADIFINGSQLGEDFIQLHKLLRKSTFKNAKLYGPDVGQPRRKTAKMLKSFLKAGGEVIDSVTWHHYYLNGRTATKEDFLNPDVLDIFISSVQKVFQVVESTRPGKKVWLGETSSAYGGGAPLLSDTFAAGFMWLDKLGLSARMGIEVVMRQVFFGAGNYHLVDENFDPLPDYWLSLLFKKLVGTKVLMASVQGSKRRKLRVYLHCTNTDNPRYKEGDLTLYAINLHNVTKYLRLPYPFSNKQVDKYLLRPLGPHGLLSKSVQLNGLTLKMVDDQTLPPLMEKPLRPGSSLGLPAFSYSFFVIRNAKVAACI
Outline: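 Recombinant human heparanase assayed by ultrafiltration with 3H-labelled heparan sulfate as substrate (Km = 1.64 μM). Ki values with standard error were derived from inhibition response curves.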

[2] = molecular target: Fibroblast growth factor 1 (Homo sapiens, UniProt P05230); test: Binding affinity to FGF1 by surface plasmon-based solution affinity assay
Chain of Fibroblast growth factor 1 (P05230 whole entry): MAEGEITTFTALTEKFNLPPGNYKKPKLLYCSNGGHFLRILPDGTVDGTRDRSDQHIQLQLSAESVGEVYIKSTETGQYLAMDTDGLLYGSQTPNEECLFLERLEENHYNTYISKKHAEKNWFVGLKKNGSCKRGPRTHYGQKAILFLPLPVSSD
Outline: (§1)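 Surface plasmon resonance solution affinity assay on heparin-coated CM4 chips. Buffer: HBS-EP (10 mM HEPES pH 7.4, 150 mM NaCl, 3.0 mM EDTA, 0.005% polysorbate 20). Kd is the mean of at least duplicate measurements ± SD.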

[3] = molecular target: Fibroblast growth factor 2 (Homo sapiens, UniProt P09038); test: Binding affinity to FGF2 by surface plasmon-based solution affinity assay
Chain of Fibroblast growth factor 2 (P09038 143-288 limits assumed): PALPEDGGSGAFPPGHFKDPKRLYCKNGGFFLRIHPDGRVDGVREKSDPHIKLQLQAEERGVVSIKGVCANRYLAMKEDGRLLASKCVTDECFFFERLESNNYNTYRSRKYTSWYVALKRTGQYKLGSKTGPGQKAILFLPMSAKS
Outline: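 Surface plasmon resonance solution affinity assay on heparin-coated CM4 chips. FGF-2 binding run in HBS-EP containing 300 mM NaCl. Kd is the mean of at least duplicate measurements ± SD.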

[4] = molecular target: T2, Vascular endothelial growth factor A, long form (Homo sapiens, UniProt P15692); test: Binding affinity to VEGF by surface plasmon-based solution affinity assay; outline: as §1
T2 sequence (P15692 whole entry): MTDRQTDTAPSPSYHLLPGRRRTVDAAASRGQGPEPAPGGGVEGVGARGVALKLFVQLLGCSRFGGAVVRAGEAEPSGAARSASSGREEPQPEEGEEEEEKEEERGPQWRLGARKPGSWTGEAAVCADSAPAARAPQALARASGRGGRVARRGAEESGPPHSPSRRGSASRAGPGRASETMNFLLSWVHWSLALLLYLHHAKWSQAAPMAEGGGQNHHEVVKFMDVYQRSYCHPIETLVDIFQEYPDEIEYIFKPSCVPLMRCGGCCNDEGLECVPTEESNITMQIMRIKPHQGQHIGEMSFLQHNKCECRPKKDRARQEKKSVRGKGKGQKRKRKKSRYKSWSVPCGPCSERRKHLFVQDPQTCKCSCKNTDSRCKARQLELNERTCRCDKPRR

[5] = tested on: Plasma; test: Anticoagulant activity in human plasma assessed as activated partial thromboplastin time; format: functional
Outline: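 Pooled normal human plasma spiked with compound in PBS at 0.1 mg/mL (methods give a 0–100 μg/mL range); APTT elevation measured. Normal range 26–36 s. Values are means of two determinations.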

[6] = tested on: Plasma; test: Anticoagulant activity in human plasma by heptest; format: functional
Outline: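 Heptest clot assay. Plasma (centrifuged 1800g, 10 min, used within 30 min) incubated with compound 2 min at 37 °C. Factor Xa added, 2 min at 37 °C, then clotting started with Recalmix; read on a ball coagulometer. Normal range 13–20 s; means of two determinations.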

[7] = tested on: HUVEC; test: Cytotoxicity against HUVEC; format: cell-based; details: human
[8] = tested on: Aorta; test: Inhibition of angiogenesis in Sprague-Dawley rat aortic endothelium at 50 uM; format: functional, tissue-based
Outline: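 Sprague-Dawley rats (2–4 months old): bisected 1 mm thoracic aortic rings embedded in Matrigel in EBM-2 with 2% FCS, no heparin. Compound added in triplicate, medium replenished every 48 h. Microvessel sprouting scored semiquantitatively by two assessors up to day 8. One-way ANOVA with Dunnett's test.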

[9] = Toxicity in rat aortic endothelium assessed as microvessel sprouts at 10 and 50 uM after 6 or 7 days; format: tissue-based, Sprague-Dawley, Aorta; details: ex_vivo, 168 h
Outline: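 Aortic ring viability check: on day 6 or 7, compound or medium was withdrawn and complete medium with VEGF (typically 10 ng/mL) was added for up to 7 more days. New microvessel sprouting was taken as a sign of viable tissue.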

[10] = tested on: B16; test: Antitumor activity against mouse B16 cells transplanted in C57/BL6 mouse assessed as reduction in tumor volume at 30 mg/kg for 7 days measured on day 10; format: functional; details: read-out: TGI
Outline: (§2)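 B16F1 cells grown in DMEM with 10% FCS, 5×10^5 cells in PBS implanted sc between the shoulder blades of C57 mice (n = 10). From day 3, compound given sc in PBS b.i.d. for 7 days at rotating sites. Tumors measured daily as l × w; p < 0.05 taken as significant.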

[11] = tested on: B16; test: Antitumor activity against mouse B16 cells transplanted in C57/BL6 mouse assessed as reduction in tumor volume at 15 mg/kg for 7 days measured on day 10; format: functional; details: read-out: TGI; outline: as §2
[12] = Half life in Sprague-Dawley rat at 10 mg/kg, iv; format: ADME, organism-based; set-up: dose 10 mg/kg, route intravenous; details: in vivo
Outline: (§3)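 Male Sprague-Dawley rats (n = 2 per route), cannulated the day before. Compound given at 2.8 mg/mL in PBS: iv infusion over 5 min or sc between the scapulae, nominal 10 mg/kg. Arterial blood sampled up to 8 h into tubes with protease inhibitor, KF and EDTA; urine collected to 24 h. Plasma analyzed by LC-MS; noncompartmental analysis.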

[13] = Half life in Sprague-Dawley rat at 10 mg/kg, sc; format: ADME, organism-based; set-up: dose 10 mg/kg, route subcutaneous; details: in vivo; outline: as §3
[14] = Plasma clearance in Sprague-Dawley rat at 10 mg/kg, iv and 10 mg/kg, sc; format: ADME, organism-based; outline: as §3
[15] = Apparent volume of distribution in Sprague-Dawley rat at 10 mg/kg, iv and 10 mg/kg, sc; format: ADME, organism-based; details: in vivo, read-out: Vz; outline: as §3
[16] = Bioavailability in Sprague-Dawley rat at 10 mg/kg, sc; format: ADME, organism-based; details: in vivo; outline: as §3

Row | SMILES | Ki [1] | Kd [2] | Kd [3] | Kd [4] | Time [5] | Activity [6] | LC50 [7] | Activity [8] | Activity [9] | inhibition in vivo at 30 mg/kg [10] | inhibition in vivo at 15 mg/kg [11] | half-life [12] | half-life [13] | clearance [14] | Vd [15] | bioavailability [16]
1 | CCCCCCCCO[C@H]1O[C@H](COS(=O)(=O)[O-])[C@@H](OS(=O)(=O)[O-])[C@H](OS(=O)(=O)[O-])[C@@H]1O[C@H]1O[C@H](COS(=O)(=O)[O-])[C@@H](OS(=O)(=O)[O-])[C@H](O[C@H]2O[C@H](COS(=O)(=O)[O-])[C@@H](OS(=O)(=O)[O-])[C@H](O[C@H]3O[C@H](COS(=O)(=O)[O-])[C@@H](OS(=O)(=O)[O-])[C@H](O[C@H]4O[C@H](COS(=O)(=O)[O-])[C@@H](OS(=O)(=O)[O-])[C@H](OS(=O)(=O)[O-])[C@@H]4OS(=O)(=O)[O-])[C@@H]3OS(=O)(=O)[O-])[C@@H]2OS(=O)(=O)[O-])[C@@H]1OS(=O)(=O)[O-].[Na+].[Na+].[Na+].[Na+].[Na+].[Na+].[Na+].[Na+].[Na+].[Na+].[Na+].[Na+].[Na+].[Na+].[Na+].[Na+] | 350 nM | 0.161 nM | 82 nM | 1.5 nM | 250.8 s | 124.4 s | > 100000 nM | Active | Toxic | 94% | 42% | 1.1 h | 1.1 h | 1.4 mL/min/kg | – | –
2 | CCCCCCCCO[C@H]1O[C@H](COS(=O)(=O)[O-])[C@@H](OS(=O)(=O)[O-])[C@H](OS(=O)(=O)[O-])[C@@H]1O[C@H]1O[C@H](COS(=O)(=O)[O-])[C@@H](OS(=O)(=O)[O-])[C@H](O[C@H]2O[C@H](COS(=O)(=O)[O-])[C@@H](OS(=O)(=O)[O-])[C@H](O[C@H]3O[C@H](COS(=O)(=O)[O-])[C@@H](OS(=O)(=O)[O-])[C@H](OS(=O)(=O)[O-])[C@@H]3OS(=O)(=O)[O-])[C@@H]2OS(=O)(=O)[O-])[C@@H]1OS(=O)(=O)[O-].[Na+].[Na+].[Na+].[Na+].[Na+].[Na+].[Na+].[Na+].[Na+].[Na+].[Na+].[Na+].[Na+] | 330 nM | 0.118 nM | 160 nM | 18 nM | 96.7 s | 79.5 s | > 100000 nM | – | Toxic | 86% | 64% | 1.7 h | 1.7 h | 0.2 mL/min/kg | 0.026 L/kg | 67%
